HIF activator: HIF pathway transcriptional activation | U2OS HRE-luciferase reporter, luminescence; normalized: DMSO 0%, desferrioxamine 100% | 0.32% of 300,000 active | activation, % at 7.5 µM (by protocol) | AID 1910;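 active = mean activation of at least 10% of the iron chelator positive control signal, with at least half of replicates also reaching 10%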
CR mimetic SO: caloric restriction mimetics inhibiting age-related superoxide in yeast. superoxide response (% of plate mean), % at 10 µM. S. cerevisiae aged cells, superoxide DHE fluorescence; active compounds read low. 0.18% of 330,000 active;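 active = superoxide response under a set limit, about three screen SD below normal, cut at about 65% in these data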;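 note: yeast aged for seven days with compound at 30 °C before DHE staining; 100% = average MFI of all compound-treated wells on the plate with controls excluded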
T cruzi inh: T. cruzi replication inhibition. AID 1885. inhibition, % (no concentration beside the values). T. cruzi beta-gal in NIH3T3, luminescence, 90 h. 1.4% of 300,000 active;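 active = mean inhibition across valid replicates above about 55%, limit read from the data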;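 note: signal also drops with host cell toxicity which is not excluded here; 0% = plate median of DMSO wells and 100% = zero luminescence signal; higher percent means less beta-gal luminescence so fewer parasites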
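System: Mouse NIH/3T3 fibroblasts infected with β-gal-expressing T. cruzi Tulahuen C4 | Quantity: NIH/3T3 cells, 5,000 per well | Reagent: 5000 reporter trypomastigotes per well | Dosing: Compound pinned at 50 nL/well, DMSO | Schedule: 3 h host attachment, then at least 90 h co-culture | Detection: GalScreen luminescence, 60 min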
V-ATPase pHluor: regulators of yeast V-ATPase proton transport; S. cerevisiae, pHLuorin cytosolic pH fluorescence; response, % at 10 µM; 0.37% of 350,000 active; AID 504577; in the data active = response mostly above about 7.3%, no sharp cut-off; inactive = mostly below about 5.4%; note: actives read high
AI-2 QS modul: Vibrio harveyi AI-2 quorum sensing modulation; activity change, % at 7.5 µM; AID 2094; 0.4% of 300,000 active; Vibrio harveyi JMH597 AI-2 luminescence/OD600 ratio, 9 h; active compounds read low; strain lacks LuxN and CqsS sensors; 0 = neutral-control median; in the data active = activity change below about -75%, passing the limit was not always enough;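 note: luminescence divided by OD600 gain over 9 h not by final OD600 alone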
CendR NRP1 mod: modulators of CendR peptide binding to human neuropilin-1; AID 602438; FAM-RPARPAR peptide binding to NRP-1, fluorescence polarization; inhibition, % at 25 µM; 0.85% of 360,000 active;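 active = inhibition or corrected inhibition above about 18%, plus a signal ratio from 0.5 to 1.5, limit read from the data, passing the limit was not always enough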
Target sequence (O14786 whole entry, looked up): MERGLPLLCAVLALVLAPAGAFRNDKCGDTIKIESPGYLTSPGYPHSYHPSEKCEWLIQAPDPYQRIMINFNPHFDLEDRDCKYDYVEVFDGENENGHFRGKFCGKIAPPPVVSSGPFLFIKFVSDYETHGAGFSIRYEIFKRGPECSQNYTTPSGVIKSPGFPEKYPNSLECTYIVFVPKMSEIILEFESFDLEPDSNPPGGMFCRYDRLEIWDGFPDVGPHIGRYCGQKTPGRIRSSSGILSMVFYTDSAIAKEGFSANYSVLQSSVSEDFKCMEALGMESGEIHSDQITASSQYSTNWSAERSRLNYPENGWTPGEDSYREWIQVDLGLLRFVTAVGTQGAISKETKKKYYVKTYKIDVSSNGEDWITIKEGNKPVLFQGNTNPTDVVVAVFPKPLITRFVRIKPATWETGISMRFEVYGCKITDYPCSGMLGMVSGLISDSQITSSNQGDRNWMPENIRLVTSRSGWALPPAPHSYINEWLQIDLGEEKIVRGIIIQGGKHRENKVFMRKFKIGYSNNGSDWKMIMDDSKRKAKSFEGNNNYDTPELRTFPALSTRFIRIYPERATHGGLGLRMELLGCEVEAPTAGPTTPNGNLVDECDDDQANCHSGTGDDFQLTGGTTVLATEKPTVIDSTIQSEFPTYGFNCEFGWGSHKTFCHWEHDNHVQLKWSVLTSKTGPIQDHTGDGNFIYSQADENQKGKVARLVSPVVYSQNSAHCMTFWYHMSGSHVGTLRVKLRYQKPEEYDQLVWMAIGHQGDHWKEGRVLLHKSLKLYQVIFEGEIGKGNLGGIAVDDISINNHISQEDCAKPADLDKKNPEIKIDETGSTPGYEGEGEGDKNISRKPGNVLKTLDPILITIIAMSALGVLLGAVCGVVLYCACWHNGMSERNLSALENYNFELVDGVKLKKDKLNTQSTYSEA
Active calls of the source: *; u = inconclusive; x = no result given. Most compounds without a hit are left out; they make up all but 3% or so of the library.

SMILES	HIF activator	CR mimetic SO	T cruzi inh	V-ATPase pHluor	AI-2 QS modul	CendR NRP1 mod
CC(=C/c1ccco1)/C=N/NC(=O)Cc1cccn1C	1	96	-10	0	23	-22
Cc1ccc(S(=O)(=O)N(C)Cc2ccc(C(=O)N/N=C3\CCCC(=O)C3)cc2)cc1	0	102	9	3	24	-10
COc1ccc(OCC(=O)c2c(O)c3ccccc3oc2=O)cc1	0	106	-13	16*	18	-9
Cc1[nH]cnc1C(=O)N/N=C/c1ccc([N+](=O)[O-])s1	-2	116	57*	1	u	-6
CCCCn1c2ccc(C)cc2c2nnc(SCCN3CCCCC3)nc21	2	97	52	1	15	5
Cc1[nH]c2ccccc2c1CCNC(=O)CCC(=O)c1ccccc1	0	89	-7	17*	17	1
O=C(CCSc1ccc(Br)cc1)c1ccc(O)cc1	0	110	24	-1	-77*	-3
CCCC(=O)NC(c1ccc(OC)c(OC)c1)c1cc(Cl)c2cccnc2c1O (stereo unspecified)	0	93	56*	0	13	1
Cc1ccc(SCC(=O)Nc2cccc(S(=O)(=O)N3CCOCC3)c2)cc1C	x	106	x	2	x	-6
COCCCNC(=S)N1CCN(Cc2ccc3c(c2)OCO3)CC1	-1	93	-7	-1	16	21*
Cc1nc2c(-c3ccc(F)cc3)c(C)nn2c(N2CCOCC2)c1C	-1	100	5	-5	10	3
Cc1cc(C)c(CN2CCN(CCCn3cnc(C(=O)Nc4ccc(C)c(C)c4)n3)CC2)c(C)c1	x	x	x	1	x	4
O=C(NN(c1ccccc1)c1ccccc1)c1ccc([N+](=O)[O-])o1	2	111	64*	-1	24	-9
Fc1ccccc1Nc1nc(-c2ccncc2)nc2ccccc12	0	120	55*	-4	15	-2
Cc1cc(O)c(/C=N/Nc2ccccc2)c(=O)o1	0	100	12	4	23	4
CCCCCc1cc(=O)oc2c(C(CCN3CCCC(C)C3)c3ccc(OC)cc3)c(OC)cc(OC)c12 (stereo unspecified)	-1	98	66*	-1	16	5
COC(=O)c1sc2ccccc2c1NC(=O)c1ccc(S(=O)(=O)N2CC(C)CC(C)C2)cc1 (stereo unspecified)	0	80	-5	0	16	8
O=C(NC1CCCCC1)c1ccc(S(=O)(=O)NCc2ccco2)cc1	0	82	-22	0	28	6
Cc1ccc(C(=O)OCC(=O)c2ccc(Cl)s2)s1	2	90	-10	-4	-7	34*
COc1ccc(/C=C2\SC(=O)N(CCNC(=O)Cn3[nH]c(=O)c4ccccc4c3=O)C2=O)cc1	x	104	x	-1	x	29*
CN1CCN(c2nc(-c3ccccc3)ncc2S(C)(=O)=O)CC1	1	94	14	0	-4	17*
CN(C)c1oc(-c2ccco2)nc1C#N	0	101	-16	-2	35	11
COc1ccc(CC(=O)Nc2ccc(OC)c(NC(=O)c3ccco3)c2)cc1	0	96	3	2	28	4
OCC[C@@H]1C[C@@H](O)[C@H](O)[C@]2(CCCc3ccccc3O2)O1	-1	99	-5	-5	5	6
COc1cccc(/C=N/NC(=O)c2cccc([N+](=O)[O-])c2)c1OS(=O)(=O)c1ccccc1	-1	90	6	0	14	8
O=C(N/N=C/c1ccc([N+](=O)[O-])s1)c1ccncc1	-1	122	56*	2	-87*	11
CC1CC(C)CN(S(=O)(=O)c2ccc3c(c2)oc(=O)n3CC(=O)NCCCOC(C)C)C1 (stereo unspecified)	31*	86	-1	1	51	-8
O=C(COc1cccc(C(F)(F)F)c1)Nc1cccnc1	1	129	-9	3	6	7
CCOC(=O)N/N=C/C(Cl)=C/c1ccccc1	3	99	0	3	1	-2
